Source: PubChem (several laboratories)
In the library only some 2.8% were active in any assay of this set; here they are far more common.
EP2 antag = human EP2 receptor antagonists, primary screen, TR-FRET cAMP, C6 glioma cells. Prostaglandin E2 receptor EP2 subtype (Homo sapiens), P43116. C6 glioma cells expressing human EP2; cells stimulated with saturating PGE2. inhibition, % at 25 µM. hit rate 0.52% among 260,000. AID 1422, 2008;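 active = percent inhibition above 40 after rounding to a whole number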;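 note: rat C6 glioma host cells with rolipram phosphodiesterase inhibitor present; the protocol text gives 20 µM as final concentration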
Target sequence (P43116 whole entry, looked up): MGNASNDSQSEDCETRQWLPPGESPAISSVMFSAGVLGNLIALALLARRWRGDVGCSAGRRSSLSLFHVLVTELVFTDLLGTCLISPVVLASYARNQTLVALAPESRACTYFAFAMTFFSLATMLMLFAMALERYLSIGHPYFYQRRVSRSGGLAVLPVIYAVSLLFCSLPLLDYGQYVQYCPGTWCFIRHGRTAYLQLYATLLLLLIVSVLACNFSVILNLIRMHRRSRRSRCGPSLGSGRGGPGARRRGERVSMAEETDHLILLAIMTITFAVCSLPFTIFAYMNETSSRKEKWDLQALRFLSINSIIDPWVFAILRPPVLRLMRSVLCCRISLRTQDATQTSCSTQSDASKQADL
NPY-Y2 antag = NPY-Y2 receptor antagonists, primary screen, cell-based. Neuropeptide Y receptor type 2 (Homo sapiens), P49146. AID 793, 2007. NPY-Y2 expressing cells, antagonist mode. inhibition, % at 2.7 µM. hit rate 0.99% among 140,000; in the data active = inhibition above about 17%;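 note: 0% = vehicle with agonist challenge and 100% = reference antagonist with challenge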
NPY-Y2 PAM-ag = NPY-Y2 potentiators or agonists, primary screen, cell-based; Neuropeptide Y receptor type 2 (Homo sapiens), P49146; cells expressing NPY-Y2, potentiator/agonist read-out; activation, % at 3.6 µM; hit rate 0.45% among 220,000; AID 1359, 2008; in the data active = activation above about 27%;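 note: cells stimulated with NPY near EC25 plus isoproterenol at EC100; 0% = vehicle plus submaximal agonist and 100% = vehicle plus saturating agonist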
NPY-Y1 antag = NPY-Y1 receptor antagonists, primary screen, cell-based; Neuropeptide Y receptor type 1 (Homo sapiens), P25929; HEK293-CNG Y1 cells, membrane potential fluorescence; NPY at EC95, then isoproterenol; inhibition, % at 3.6 µM; hit rate 1% among 200,000; AID 1040, 2008;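 active = inhibition above the campaign mean inhibition of all tested compounds plus 3 SD, cut at about 20% in these data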;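 note: 0% = DMSO wells given NPY plus isoproterenol and 100% = isoproterenol alone without NPY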
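Material: HEK293 cells co-expressing NPY Y1 receptor and cyclic-nucleotide gated channel. Timing: compound incubation 1 h at room temperature, readout 45 min post-stimulation. Signal: fluorescence, membrane potential probe.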
EP2 modulator = EP2 receptor modulators, cAMP readout, primary screen, cell-based, HTRF cAMP, PGE2 stimulation; Prostaglandin E2 receptor EP2 subtype (Homo sapiens), P43116; EP2-expressing cells, cAMP HTRF FRET, PGE2 co-stimulation; induction, % at 25 µM; hit rate 0.83% among 260,000; AID 940, 2007;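 active = compounds whose cAMP rise, as percent of the full-agonist control response, exceeds 60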;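 note: rat C6 glioma line stably carrying human EP2 under a CMV promoter; the protocol text gives 20 µM as final concentration; 100% = response of wells given 1 µM PGE2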
NPY-Y1 PAM-ag = NPY-Y1 receptor potentiators or agonists, primary screen, cell-based; activation, % at 3.6 µM; Neuropeptide Y receptor type 1 (Homo sapiens), P25929; NPY-Y1 expressing cells, potentiator/agonist activation; hit rate 0.37% among 220,000; in the data active = activation above about 33%, passing the limit was not always enough;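 note: cells stimulated with NPY at EC10 then isoproterenol at EC100; 0% = low agonist plus stimulus and 100% = saturating agonist plus stimulus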
* = called active by the depositor; / = not tested or not shown.

SMILES	EP2 antag	NPY-Y2 antag	NPY-Y2 PAM-ag	NPY-Y1 antag	EP2 modulator	NPY-Y1 PAM-ag
COc1ccc2c3c([nH]c2c1)[C@H]1C[C@@H]2[C@H](C[C@@H](O)[C@H](OC)[C@H]2C(=O)O)CN1CC3	51*	/	/	/	12	/
COC(=O)C1=C(C)NC2=C(C(=O)CCC2)C1c1cn(Cc2ccc(Cl)cc2Cl)nc1-c1ccccc1 (centres undefined)	11	19*	-28	65*	32	-66
Cc1nnc(SCC(=O)NCCN2CCC(O)(c3ccc(F)cc3)CC2)o1	4	/	/	/	3	/
CCCOc1ccc(Cc2c(Cl)nc(SC)nc2N(C)C)cc1	3	26*	-14	22*	10	-54
C=CCn1c(SCC(=O)Nc2ccccc2Cl)nnc1-c1ccncc1	11	/	/	/	2	/
CCOc1ccc2ncc(S(=O)(=O)c3ccccc3)c(N3CCN(c4ccc(OC)cc4)CC3)c2c1	3	1	4	0	38	-2
CCOC(=O)c1nnn(-c2nonc2N)c1COc1cc(C)c(Cl)c(C)c1	5	17	-19	22*	/	-35
CCn1c(SCC(=O)O)nnc1-c1ccccc1Br	5	/	/	/	9	/
O=C(Nc1cccc(-c2nc3ncccc3o2)c1)c1ccc2ccccc2c1	12	/	/	/	-39	/
CSc1ccccc1-c1n[nH]c(=S)o1	46*	/	-9	-2	38	-25
CCCC(=O)Nc1nc(-c2ccc(OCC)cc2)cs1	12	/	/	/	9	/
O=C(CNS(=O)(=O)c1ccc2ccccc2c1)OCc1nnc(-c2ccccc2)o1	41*	2	-2	5	-40	-13
ONC(=Nc1ccccc1Cl)c1ccccc1Cl	7	/	21	/	71*	34
Cc1cccc(C)c1NC(=O)CSc1nnc2c(C)cc3ccc(C)c(C)c3n12	5	/	/	/	21	/
CC(C)S(=O)(=O)c1csc(NC(=O)Nc2cccc([N+](=O)[O-])c2)c1Cl	54*	/	10	/	-36	2
COc1ccccc1CNc1nc2ccccc2n1CCN1CCOCC1	9	/	/	/	-13	/
CN(C)CCCn1c2c3ccccc3ccc2c2oc(=O)c3ccccc3c21	74*	/	/	/	-5	/
O=C1CC(C(=O)Nc2ccc(Cl)cc2)C2(CCCC2)O1 (centres undefined)	8	/	/	/	-42	/
O=C(NNC(=S)NCc1ccccc1)c1ccc2c(c1)OCO2	2	7	-19	10	-7	-13
Cc1ccc2nc(-c3ccccc3)c(-c3ccccc3)nc2c1	8	/	4	0	61*	-14
Cc1ccccc1-c1noc(C(C)NC(=O)c2cc3cccc(C)c3nc2C)n1 (centres undefined)	9	/	/	/	-96	/
CC(=O)C1=C(O)C(=O)N(Cc2ccccc2)C1c1cccnc1 (centres undefined)	12	/	/	/	-3	/
CCc1cc2ccc(OC)cc2nc1SCC(=O)NCCc1ccc(OC)c(OC)c1	15	/	/	/	74*	/
COCCCn1c(SCC(=O)Nc2cccc(C)c2)nnc1-c1ccco1	12	/	/	/	-13	/
N#Cc1cc2c(nc1SCc1ccccc1)CCC2	42*	3	4	-4	40	2
SMILES	EP2 antag	NPY-Y2 antag	NPY-Y2 PAM-ag	NPY-Y1 antag	EP2 modulator	NPY-Y1 PAM-ag
O=C(c1cscn1)N1CCC(c2ccnc3nc(C(F)(F)F)nn23)CC1	/	/	/	/	-23	/
CC1=C(C(=O)Nc2ccccn2)C(c2cn(C)nc2C)C2=C(CCCC2=O)N1 (centres undefined)	3	/	7	-4	-4	-4
Cc1ccc(N2CC(C(=O)Nc3ccc(S(=O)(=O)NC(C)(C)C)cc3)CC2=O)cc1 (centres undefined)	11	/	/	/	-22	/
Cc1ccc2nc(SC(C)C(=O)N3CC(C)OC(C)C3)[nH]c2c1 (centres undefined)	4	/	-11	21*	4	12
COc1ccc(CC(=O)N2CCN(c3ccc(C4=NNC(=O)CC4C)cc3)CC2)cc1 (centres undefined)	/	83*	-23	79*	38	-79
COc1ccc(-c2cc(-c3ccc(OC)c(OC)c3)c(C#N)c(N)n2)cc1	14	/	/	/	-75	/
CSc1ncc(CN2CCc3c([nH]c4ccccc34)C2c2cccc(C)n2)cn1 (centres undefined)	17	/	-11	/	-13	0
CCc1ccc2[nH]c(=O)c(C(c3nnnn3C(C)(C)C)N(Cc3ccco3)CC3CCCO3)cc2c1 (centres undefined)	10	/	/	/	66*	/
CCOc1ccc(NC(=S)Nc2ccc3nsnc3c2)cc1	44*	5	-10	9	-119	-22
CC(=O)Nc1ccc(S(=O)(=O)NCCSc2nnc3c(n2)[nH]c2c(C)ccc(C)c23)cc1	13	/	/	/	-28	/
CC(C)c1ccc(O)c(O)c(=O)c1 (tested in a mixture with another compound)	41*	/	/	/	48	/
Clc1cccc(Nc2nc(-c3ccncc3)cs2)c1	11	/	51*	-18	-45	46*
COCCOc1cc(NC(=O)c2sccc2Oc2ccc([N+](=O)[O-])cc2F)c(Cl)cc1Cl	7	-3	16	-5	30	1
Cc1sc(NC(=O)c2ccc(F)cc2)c(CN2CCCCCC2)c1C	9	0	2	-2	59	-17
Cc1cc(NC(=O)c2ccc([N+](=O)[O-])o2)ccc1NC(=O)c1ccco1	64*	/	-10	-3	-93	-4
COc1ccc(NC(=O)O/N=C2/CCCc3ccc(OC)cc32)cc1	16	5	-4	3	9	98*
Cc1sc(-n2c(C)ccc2C)c(C#N)c1C	4	0	1	3	56	5
c1ccc(CN2COc3c(ccc4c5c(ccc34)CN(Cc3ccccc3)CO5)C2)cc1	42*	/	/	/	13	/
Cc1nc2ccccc2nc1OCc1ccccc1	11	5	0	3	23	0
O=C(c1ccc(=O)[nH]c1)N(Cc1ccco1)C1(C(=O)NC2CCCC2)CCCCC1	/	0	1	2	5	5
O=Cc1ccc(OCc2cccc(C(F)(F)F)c2)cc1O	6	/	17	0	63*	8
CC(=O)Oc1ccc2c(c1)Oc1cc(OC(C)=O)ccc1C21OC(=O)c2ccccc21	17	79*	17	32*	-15	-21
